Only some compounds are listed: those with a hit (about 3.9% of all), similar ones and a draw of the others.
697 NFkB inh – inhibitors of PMA/ionomycin-induced NF-kB reporter, 697 cells, primary screen, B-cell NF-kB inhibitor project, cell-based, luminescence, uHTS | 697 B-cell NF-kB luciferase reporter, 16 h | inhibition, % at 4 µM | 0.33% of 330,000 active; in the data active = inhibition above about 35%
Gli-Sufu antag – Gli-Sufu pathway antagonists, primary screen, luciferase luminescence, Sufu-KO-LIGHT cells, uHTS | Sufu-KO-LIGHT fibroblasts, Gli luciferase reporter luminescence | inhibition, % at 5 µM | 0.74% of 340,000 active;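 active = inhibition above about 55%, limit read from the data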;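 also: 0% = DMSO-treated cells and 100% = wells with medium but no cells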
Jurkat NFkB inh – inhibitors of induced NF-kB luciferase reporter, primary screen, TCR NF-kB activation inhibitor project, cell-based, luminescence, uHTS; Jurkat, PMA/ionomycin-induced NF-kB luciferase reporter; inhibition, % at 4 µM; 0.53% of 330,000 active; in the data active = inhibition above about 50%
CHOP UPR activ – activators of apoptotic CHOP UPR arm, primary screen, cell-based, CHO-CHOP luciferase reporter, luminescence, uHTS | UPR activation; percent of tunicamycin response over DMSO baseline | activation, % at 10 µM | 0.34% of 330,000 active | AID 449763, 2010;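 active = at 10 µM dose, activation of 40% or more, normalized to positive control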;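 also: 100% = tunicamycin at 10 µg/mL and 0% = DMSO alone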
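Assay system: CHO-CHOP cells, stable luciferase reporter of PERK-eIF2a-CHOP signalling / Buffer or medium: F12 plus 10% serum / Compound dosing: one dose, 10 µM in 0.5% DMSO / Times: 6 h compound treatment, 37 °C / Technique: luciferase luminescence / Read-out: % reporter activation, DMSO baseline versus tunicamycin full activation / Benchmarks: tunicamycin and DMSO controls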
XBP1 UPR activ – activators of adaptive XBP1 UPR arm, primary screen, cell-based, CHO-XBP1 luciferase reporter, luminescence, uHTS. IRE1-XBP1 UPR activation; percent of tunicamycin response, DMSO as zero. activation, % at 20 µM. 0.33% of 330,000 active. AID 463104, 2010;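 active = versus positive control, 20 µM dose yields 30% or more activation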;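 also: 100% = tunicamycin at 10 µg/mL and 0% = DMSO only wells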
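Assay system: CHO-XBP1 luciferase reporter cells; Schedule: 6 h treatment, 37 °C; Detection: glow luminescence from Steady-Glo reagent; Benchmarks: high control tunicamycin 10 µg/mL final, low control DMSO vehicle only.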
CHOP inhibitor – inhibitors of CHOP promoter induction, primary screen, cell-based, unfolded protein response, luciferase reporter; CHO-K1 CHOP-promoter luciferase, tunicamycin-induced, 15-18 h; inhibition, % at 10 µM; 3.8% of 220,000 active; AID 2732, 2010;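 active = compounds that reduced the stress-induced luciferase reporter signal by more than about 70% of percent inhibition, limit read from the data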;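 also: 0% = tunicamycin plus vehicle and 100% = wells without tunicamycin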
697 NFkB conf – PMA/ionomycin-induced NF-kB reporter inhibitors, 697 retest, confirmation, B-cell NF-kB inhibitor project, cell-based, luminescence, single concentration; AID 449746, 2010; 35% of 2,000 active; shares compounds with 697 NFkB inh; 697 B-cell NF-kB luciferase, 16 h; inhibition, % at 4 µM; in the data active = inhibition mostly above about 28%, no sharp cut-off; inactive = mostly below about 22%
* hit, by the source's call; i = inactive; nt = no result shown.

SMILES	697 NFkB inh	Gli-Sufu antag	Jurkat NFkB inh	CHOP UPR activ	XBP1 UPR activ	CHOP inhibitor	697 NFkB conf
Cc1oc(-c2ccccc2Cl)nc1CSc1nc2c(c(=O)[nH]1)CCC2	40.6*	-4.0	10.3	2.2	-0.5	-2.8	23.6
CN(C)c1ccc(N=Nc2ccccc2Br)cc1	-278.8	-85.1	-132.0	-0.2	-11.4	nt	-378.6
CCn1cc(C(=O)O)c(=O)c2cnc(N3CCN(C(=S)NC(=O)c4ccc(Cl)cc4)CC3)nc21	38.0*	0.8	18.5	-0.4	-2.0	0.6	-1.2
CO/N=C(\C(=O)N[C@@H]1C(=O)N2C(C(=O)O)=C(CSc3nc(=O)c(O)nn3C)CSC12)c1csc(N)n1 (stereo partly drawn)	nt	nt	nt	nt	nt	-15.9	nt
Cc1oc(-c2ccccc2Cl)nc1CSCC(=O)NC1CCCC1	2.9	6.8	4.4	2.4	1.6	67.4	nt
C/C(=N\NC(=O)c1ccc(F)cc1)c1ccc(N2CCOCC2)cc1	-2.2	28.5	-9.1	-1.8	-0.5	20.4	nt
COc1ccc(-c2csc(N3C(=N)SCC3=O)n2)cc1	-378.4	-121.6	-104.2	0.8	-4.5	-13.4	-312.9
CCOC(=O)C(C)c1n[nH]c(=O)c2ccccc12 (stereo not drawn)	38.0*	-4.8	-1.1	-0.4	-0.5	11.5	12.0
CCOC(=O)[C@H]1[C@H]2COc3ccc(OC)cc3[C@H]2N2C(=O)CNC(=O)[C@@]12C	-3.8	-0.9	9.0	4.7	-2.3	nt	nt
Cc1ccnc(N2CCC(C(=O)Nc3ccc4c(c3)CCC4)CC2)n1	-12.2	2.8	-4.7	-2.8	-0.4	23.3	nt
Nc1ccc(Cc2nc3cc4ccccc4cc3[nH]2)cc1	i	-33.8	-83.3	1.6	6.7	-8.4	-343.6
CN1C(=O)c2cccc3c(S(=O)(=O)Nc4ccccc4F)ccc1c23	37.2*	14.4	4.3	0.1	-1.8	nt	34.2*
COc1ccc(OC)c(NC(=O)c2cc3ccccc3o2)c1	5.0	-7.1	-31.6	0.6	-0.8	29.5	nt
Cn1c(-c2ccccc2)cc2onc(-c3ccccc3)c2c1=O	-325.0	-25.2	-65.6	-5.6	-7.0	nt	-359.6
O=C(NCc1ccccc1CN1CCCCC1)c1ccccc1N1CCCC1=O	7.4	10.8	-5.0	0.2	0.9	nt	nt
O=C(O)CCCCCCCCCCP(=O)(c1ccccc1)c1ccccc1	-16.9	5.1	-12.6	-1.8	-2.7	8.9	nt
O=C(NCCCN1C(=O)c2ccccc2C1=O)OCc1ccccc1	nt	2.2	nt	nt	nt	nt	nt
Cc1cc(Br)ccc1NC(=O)CNC(=O)CN1C(=O)NC2(CCCCCC2)C1=O	-19.1	-1.5	2.7	-2.3	-0.9	43.6	nt
CCOc1ccc(-n2nc(C(=O)NC3CCCCC3)c3ccccc3c2=O)cc1	0.3	9.4	-13.0	0.0	-2.0	nt	nt
Cc1cc2ncc(-c3cccs3)nc2cc1C	-278.7	-79.8	-122.3	-2.7	-7.6	nt	-325.3
O=C1N/C(=C\c2nc3ccccc3s2)c2ccccc21	-322.3	nt	-106.8	-3.7	-8.7	67.2	-453.1
COC(=O)[C@@H](Cc1ccccc1)NC(=O)Cn1cc(C)c(=O)[nH]c1=O	nt	4.7	nt	nt	nt	nt	nt
CN(C)c1ccc(C(=O)c2ccc(N(C)C)c3ccccc23)cc1	-385.6	7.1	41.9	2.9	28.0	nt	-214.9
Cn1c(=O)c2nc(-c3ccccc3)oc2c2ccccc21	1.2	-1.4	-16.4	2.3	7.2	-2.7	nt
COc1cc(NC(=O)c2cc3c(C)nc4ccccc4c3o2)cc(OC)c1OC	37.1*	24.4	13.0	2.0	-1.5	50.9	44.0*

Compound activity deposited in PubChem BioAssay by several laboratories.
